Results: ChEMBL document CHEMBL3392968 (Eur J Med Chem, 2015)
pIC50, pKi: −log10 of the molar value. Converted amounts (≈) assume the structure as drawn. The source made the active and inactive calls. The calls are words filed in the database; no cut-off is given here.

Assays:
[1] = Displacement of [3H]-DTG from sigma 2 receptor guinea pig brain membranes incubated for 120 mins by scintillation counting method; design: species or system Cavia porcellus, Membrane
Method in brief: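 Guinea pig brain membranes (360 µg protein) with 3 nM [3H]DTG and test compound (10^-5 to 10^-10 M) in 50 mM Tris-HCl pH 8.0, 120 min at room temperature, with 400 nM (+)-SKF10,047 masking σ1 sites. Nonspecific binding with 5 µM DTG; PEI-presoaked GF/B filtration, scintillation counting, Ki by EBDA/LIGAND.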

[2] = test system: C6; assay: Cytotoxicity against rat C6 cells assessed as reduction in cell viability at 0.1 to 5 uM after 48 hrs by MTT assay; assay type: functional
Method in brief: (§1)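 C6 cells (HAM'S F12, 10% FBS, 2 mM glutamine, 37 °C, 5% CO2) seeded at 5 × 10^4 cells/well and exposed to 0.1–5 µM for 24, 48 or 72 h. MTT reduction read at 570 nm; viability = A_sample/A_vehicle control × 100. Four independent experiments.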

[3] = test system: C6; assay: Induction of cell cycle arrest in rat C6 cells assessed as accumulation at G1 phase after 24 and 48 hrs by propidium iodide staining based flow cytometry; assay type: functional
Method in brief: (§2)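 C6 cells at 5 µM. About 3 × 10^5 cells fixed in 70% cold ethanol overnight at 4 °C, then stained with 20 µg/mL PI plus 100 µg/mL RNase (final). 10^4 cells analysed by flow cytometry (linear FL3), with doublets excluded by FL3-Area/Width gating; G1, S and G2/M fractions taken from DNA content.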

[4] = test system: C6; assay: Induction of cell cycle arrest in rat C6 cells assessed as accumulation at S phase after 24 and 48 hrs by propidium iodide staining based flow cytometry; assay type: functional; method in brief: as §2
[5] = test system: C6; assay: Induction of cell cycle arrest in rat C6 cells assessed as accumulation at G2/M phase after 24 and 48 hrs by propidium iodide staining based flow cytometry; assay type: functional; method in brief: as §2
[6] = test system: C6; assay: Induction of cell cycle arrest in rat C6 cells assessed as increase in accumulation at S phase after 72 hrs by propidium iodide staining based flow cytometry; assay type: functional; method in brief: as §2
[7] = test system: C6; assay: Antimigratory activity against rat C6 cells assessed as cell migration level at 5 uM after 24 hrs by transwell chamber assay (reference value: 60%); assay type: functional, cell-based
Method in brief: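 C6 cells grown to 70-80% confluency, serum-starved 24 h, then seeded at 10^5 cells/mL in serum-free HAM'S F12 into the upper chamber of an 8 µm-pore transwell; lower chamber held medium with 5% FCS. Compounds (5 µM final) added 2 h after seeding; 24 h at 37 °C. Migrated cells methanol-fixed, DAPI-stained, counted in five fields, scaled to insert area, expressed as % of cells seeded.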

[8] = target: T1, Histone deacetylase (Rattus norvegicus) (UniProt Q6P6W3+Q99P99+Q99P96+Q4QQW4+Q99P97+Q5RJZ2+B1WBY8); assay: Inhibition of HDAC in rat C6 cells assessed as increase in histone H3 acetylation at 5 uM after 6 hrs by flow cytometry (reference value: 4.5%); assay type: cell-based; design: scale not given: the % may be the effect or the level left
Method in brief: (§3)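 C6 cells treated at 5 µM for 6, 15 or 24 h, with DMSO vehicle as control. Fixed in 1% paraformaldehyde, permeabilized with 0.1% Triton X-100, blocked in goat serum. Stained with anti-acetyl-H3 (Lys9) rabbit mAb (1:100, 1 h on ice), then FITC anti-rabbit IgG (20 µg/mL, 45 min). About 10000 events at 488 nm; acetylation quantified from MFI.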

[9] = target: T1, Histone deacetylase (Rattus norvegicus); assay: Inhibition of HDAC in rat C6 cells assessed as increase in histone H3 acetylation at 5 uM after 15 hrs by flow cytometry; assay type: cell-based; method in brief: as §3
[10] = target: D(2) dopamine receptor (Rattus norvegicus, UniProt P61169); assay: Displacement of [3H]-spiperone from dopamine D2 receptor in rat striatum by scintillation counting method
Sequence of D(2) dopamine receptor (P61169 whole entry): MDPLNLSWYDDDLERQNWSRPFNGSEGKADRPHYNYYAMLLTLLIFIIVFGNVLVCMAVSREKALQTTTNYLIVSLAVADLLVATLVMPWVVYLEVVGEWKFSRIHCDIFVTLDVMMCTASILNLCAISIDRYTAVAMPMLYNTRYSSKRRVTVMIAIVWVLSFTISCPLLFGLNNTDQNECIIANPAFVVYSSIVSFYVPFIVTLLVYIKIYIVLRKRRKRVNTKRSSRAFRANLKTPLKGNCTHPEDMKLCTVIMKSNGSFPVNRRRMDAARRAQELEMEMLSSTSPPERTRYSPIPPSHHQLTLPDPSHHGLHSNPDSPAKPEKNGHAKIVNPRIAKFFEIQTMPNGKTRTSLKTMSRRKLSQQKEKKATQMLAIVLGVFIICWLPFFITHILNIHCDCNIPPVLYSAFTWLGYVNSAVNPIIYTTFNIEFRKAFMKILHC

[11] = Stability in rat plasma assessed half life at 1 mg/mL by HPLC method; assay type: ADME, cell-free
Method in brief: (§4)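 Human or rat plasma, obtained from citrated blood (0.3% citric acid) centrifuged at 3000 × g, diluted to 80% with 0.02 M phosphate buffer pH 7.4, incubated with compound at 37 °C. Samples centrifuged at 5000 × g; supernatant analysed by RP-C18 HPLC; remaining intact compound plotted against time to obtain kobs and half-life.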

[12] = Stability in human plasma assessed half life at 1 mg/mL by HPLC method; assay type: ADME, cell-free; method in brief: as §4
[13] = test system: Plasma; assay: Stability in rat plasma assessed pseudo-first-order rate constant at 1 mg/mL by HPLC method; assay type: ADME, cell-free; method in brief: as §4
[14] = test system: Plasma; assay: Stability in human plasma assessed pseudo-first-order rate constant at 1 mg/mL by HPLC method; assay type: ADME, cell-free; method in brief: as §4
[15] = target: Sigma non-opioid intracellular receptor 1 (Cavia porcellus, UniProt Q60492); assay: Displacement of [3H]-(+)-pentazocine from sigma 1 receptor guinea pig brain membranes incubated for 150 mins by scintillation counting method; design: species or system Membrane
Sequence of Sigma non-opioid intracellular receptor 1 (Q60492 whole entry): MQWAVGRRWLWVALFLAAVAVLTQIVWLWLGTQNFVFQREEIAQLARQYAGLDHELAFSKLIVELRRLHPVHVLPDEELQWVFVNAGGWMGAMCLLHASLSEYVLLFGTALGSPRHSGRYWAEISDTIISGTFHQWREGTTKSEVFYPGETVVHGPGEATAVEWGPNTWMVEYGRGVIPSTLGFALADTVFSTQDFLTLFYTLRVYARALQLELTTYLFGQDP

[16] = target: D(3) dopamine receptor (Rattus norvegicus, UniProt P19020); assay: Displacement of [3H]-7-OH-DPAT from dopamine D3 receptor in rat olfactory tubercle by scintillation counting method; assay type: tissue-based
Sequence of D(3) dopamine receptor (P19020 whole entry): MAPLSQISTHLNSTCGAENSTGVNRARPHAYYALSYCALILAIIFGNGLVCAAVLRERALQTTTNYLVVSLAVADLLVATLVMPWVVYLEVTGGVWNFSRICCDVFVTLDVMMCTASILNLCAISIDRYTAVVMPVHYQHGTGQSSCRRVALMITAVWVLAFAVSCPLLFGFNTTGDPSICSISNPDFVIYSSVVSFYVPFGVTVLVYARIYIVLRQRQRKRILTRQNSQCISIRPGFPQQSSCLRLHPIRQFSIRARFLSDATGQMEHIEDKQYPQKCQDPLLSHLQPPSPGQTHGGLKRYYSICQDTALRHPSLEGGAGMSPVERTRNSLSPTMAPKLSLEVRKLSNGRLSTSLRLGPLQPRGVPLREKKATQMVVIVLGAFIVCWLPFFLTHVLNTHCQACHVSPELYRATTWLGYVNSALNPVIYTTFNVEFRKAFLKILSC

[17] = test system: C6; assay: Cytotoxicity against rat C6 cells assessed as reduction in cell viability at 0.1 to 5 uM after 24 hrs by MTT assay; assay type: functional, cell-based; method in brief: as §1
[18] = test system: C6; assay: Cytotoxicity against rat C6 cells assessed as reduction in cell viability at 0.5 to 5 uM after 24 hrs by MTT assay; assay type: functional; method in brief: as §1
[19] = test system: C6; assay: Cytotoxicity against rat C6 cells assessed as reduction in cell viability at 0.1 to 5 uM after 72 hrs by MTT assay; assay type: functional; method in brief: as §1
[20] = test system: C6; assay: Induction of necrosis in rat C6 cells after 24 to 72 hrs by Annexin-V/propidium iodide staining based flow cytometry
[21] = test system: C6; assay: Induction of late apoptosis in rat C6 cells after 24 to 72 hrs by Annexin-V/propidium iodide staining based flow cytometry
[22] = test system: C6; assay: Induction of late apoptosis in rat C6 cells after 25 to 72 hrs by Annexin-V/propidium iodide staining based flow cytometry; assay type: functional; details: in the assay text read “24 to 72 hrs” for “25 to 72 hrs”
Method in brief: (§5)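 C6 cells treated at 5 µM for 24, 48 and 72 h. 2.5 × 10^5 cells stained with Annexin-V-FITC (10 min, room temperature, dark), then PI 5 µg/mL. At least 10^4 events collected (FL1/FL3). Late apoptotic cells were Annexin-V+/PI+; necrotic cells were Annexin-V−/PI+.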

[23] = test system: C6; assay: Induction of necrosis in rat C6 cells after 25 to 72 hrs by Annexin-V/propidium iodide staining based flow cytometry; assay type: functional; details: in the assay text read “24 to 72 hrs” for “25 to 72 hrs”; method in brief: as §5
[24] = target: T1, Histone deacetylase (Rattus norvegicus); assay: Inhibition of HDAC in rat C6 cells assessed as increase in histone H3 acetylation at 5 uM after 24 hrs by flow cytometry (reference value: 4.5%); assay type: cell-based; design: scale not given: the % may be the effect or the level left; method in brief: as §3
[25] = Solubility in water at 50 mg incubated at 25 degC for 1 hr by HPLC method; assay type: physicochemical
[26] = Effective permeability of the compound by PAMPA method; assay type: ADME; details: read-out: Peff
Method in brief: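 PAMPA using a porcine polar brain lipid–impregnated filter. Donor: phosphate buffer pH 7.4/pH 6.5 with 500 µM compound and 20% iPrOH co-solvent; acceptor: same buffer. Incubated 18 h at room temperature; donor and acceptor concentrations measured by HPLC; Peff calculated from volumes, filter area (0.28 cm2) and time.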

[27] = Stability in pH 1.3 0.02 M […] buffer containing 0.1% (v/v) Cremophor ELP assessed as half life […] by HPLC method; assay type: physicochemical
Method in brief: (§6)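 Reaction started by adding 1 mL of a 10^-4 M acetonitrile stock to 10 mL of buffer at 37 ± 0.5 °C. Buffers: pH 7.4, 0.02 M phosphate; pH 1.3, 0.02 M chloridric; both with 0.1% (v/v) Cremophor ELP. Followed by RP-C18 HPLC; run in triplicate, with mean rate constants reported.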

[28] = Stability in pH 7.4 0.02 M phosphate buffer containing 0.1% (v/v) Cremophor ELP assessed as half life at […] by HPLC method; assay type: physicochemical; method in brief: as §6
[29] = Stability in pH 1.3 0.02 M […] buffer containing 0.1% (v/v) Cremophor ELP assessed as pseudo-first-order rate constant […] by HPLC method; assay type: physicochemical; method in brief: as §6
[30] = Stability in pH 7.4 0.02 M phosphate buffer containing 0.1% (v/v) Cremophor ELP assessed as pseudo-first-order rate constant […] by HPLC method; assay type: physicochemical; method in brief: as §6
[31] = test system: C6; assay: Drug metabolism in rat C6 cells assessed as metabolite formation at 5 uM incubated for 24 hrs at 37 degC by LC/MS spectrometry; assay type: ADME, cell-based; details: c6, 24 h
Method in brief: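 Glioma C6 cells incubated with 5 µM for 24 h at 37 °C. Cell lysates (2 mg) analysed by LC-MS, compared with untreated control lysates, to detect metabolite ions.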

| Structure (SMILES) | pKi [1] | Activity [2] | Activity [3] | Activity [4] | Activity [5] | Activity [6] | Activity [7] | Activity [8] | Activity [9] | half-life at 1 mg/mL [11] [h] | half-life at 1 mg/mL [12] [h] | K [13] [h⁻¹] | K [14] [h⁻¹] | pKi [16] | Activity [17] | Activity [19] [%] | other results |
| --- | --- | --- | --- | --- | --- | --- | --- | --- | --- | --- | --- | --- | --- | --- | --- | --- | --- |
| OC(CCCN1CCC(O)(c2ccc(Cl)cc2)CC1)c1ccc(F)cc1 (racemic) [HYDROXYHALOPERIDOL] | 8.70 | inactive | inactive | inactive | inactive | inactive | inactive | inactive | inactive |  |  |  |  |  |  |  |  |
| O=C(CCCc1ccccc1)O[C@@H](CCCN1CCC(O)(c2ccc(Cl)cc2)CC1)c1ccc(F)cc1 | 6.93 | 60% | inactive | inactive | inactive | Active | Active | inactive | inactive | 0.224 | 90.7 | 3.09 | 0.008 | < 5.30 | Dose-dependent effect | 40 | pKi [10]: < 5.30; pKi [15]: 6.64; Activity [18]: 50%; Activity [20]: 25%; Activity [21]: 25% |
| O[C@@H](CCCN1CCC(O)(c2ccc(Cl)cc2)CC1)c1ccc(F)cc1 | 8.01 |  |  |  |  |  |  |  |  |  |  |  |  | 6.45 |  |  |  |
| O=C(CCCc1ccccc1)O[C@H](CCCN1CCC(O)(c2ccc(Cl)cc2)CC1)c1ccc(F)cc1 | 7.28 | 60% | inactive | inactive | inactive | Active | Active | 16.1% | inactive | 0.312 | 84.3 | 2.22 | 0.008 | < 5.30 | Dose-dependent effect | 40 | pKi [10]: < 5.30; pKi [15]: 7.06; Activity [22]: 40%; Activity [23]: 40%; Activity [18]: 40%; Activity [24]: 7.2% |
| O[C@H](CCCN1CCC(O)(c2ccc(Cl)cc2)CC1)c1ccc(F)cc1 | 7.49 |  |  |  |  |  |  |  |  |  |  |  |  | 5.89 |  |  |  |
| O=C(CCCN1CCC(O)(c2ccc(Cl)cc2)CC1)c1ccc(F)cc1 [HALOPERIDOL] | 7.74 |  |  |  |  |  |  |  |  |  |  |  |  |  |  |  |  |
| O=C(O)CCCc1ccccc1 [PHENYLBUTANOIC ACID] |  |  | inactive | inactive | inactive | inactive | inactive | 14% | inactive |  |  |  |  |  |  |  |  |
| Cc1ccccc1NC(=N)Nc1ccccc1C [DITOLYLGUANIDINE] | 7.66 |  |  |  |  |  |  |  |  |  |  |  |  |  |  |  |  |
| O=C(CCCc1ccccc1)OC(CCCN1CCC(O)(c2ccc(Cl)cc2)CC1)c1ccc(F)cc1 (racemic) |  | 60% | inactive | inactive | inactive | Active | Active | 14% | inactive | 0.108 | 92 | 6.41 | 0.008 |  | Dose-dependent effect | 40 | solubility at 1 h [25]: 1.2 µg/mL (≈ 2.29 µM); Papp [26]: 5.25 ×10⁻⁶ cm/s; half-life at 10000 µM [27]: 140 h; half-life at 10000 µM [28]: 127 h; K [29]: 0.005 h⁻¹; K [30]: 0.005 h⁻¹; Drug metabolism [31]: metabolite_detected; Activity [22]: 35%; Activity [23]: 35%; pIC50 ([17]; C6, 24 h): 5.30 |
